Screening data deposited in PubChem by several laboratories.
Only some compounds are listed: those with a hit (about 1.6% of all), similar ones and a draw of the others.
Apaf1 inhib: human Apaf-1 inhibition. reconstituted apoptosome caspase-3 activity, DEVD-Rh110 fluorescence. O14727. inhibition, % at 20 µM. actives 0.71% (n = 330,000); active = inhibition of at least 40% at 20 µM;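 note: plate controls were DMSO wells for no effect and DEVD-CHO caspase inhibitor wells for full effect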
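Material: reconstituted apoptosome with Apaf-1, cytochrome c, caspase-9, procaspase-3, dATP; medium: pH 7.5 Hepes buffer with CHAPS, BSA, DTT; also added: cytochrome c and DEVD-Rh110 substrate; timing: 30 min plus 50 min, RT; signal: Rh110 fluorescence intensity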
RAD54 branch: blocks human RAD54 Holliday junction branch migration; Q92698; FAM/BHQ fluorescence; inhibition, % at 10.4 µM; actives 0.14% (n = 360,000); AID 602329;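 active = mean normalized replicate activity at least 40 and at least half of replicates scoring 40 or more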;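 note: 0% = median of neutral control wells and 100% = median of positive control wells; inhibitors cause a drop in the FAM fluorescence signal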
UBC13 polyUb: blocks human UBC13 polyubiquitin chain formation | P61088 | TR-FRET | inhibition, % at 20 µM | actives 0.47% (n = 330,000); in the data active = inhibition above about 45%, passing the limit was not always enough
RAD52 anneal inh: RAD52 (human) annealing inhibition; recombinant RAD52 DNA annealing, FRET fluorescence; P43351; actives 0.46% (n = 360,000); inhibition, % at 18.7 µM;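 active = every replicate showing at least 50% inhibition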
DNA FID counter: displaces DNA intercalator in HCV helicase counter-screen; inhibition, % at 7.9 µM; DNA fluorescent intercalator displacement, fluorescence; AID 1845; actives 0.17% (n = 290,000); in the data active = inhibition above about 37%;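 note: 0% = vehicle and 100% = reference compound; higher means more ethidium bromide displaced from hairpin DNA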
Neddylation inh: cullin neddylation inhibition; TR-FRET cullin neddylation, biochemical; calls only at 25 µM; actives 0.58% (n = 360,000); AID 651699; in the data active = inhibition above about 36%
Target sequence (P61081 whole entry, looked up): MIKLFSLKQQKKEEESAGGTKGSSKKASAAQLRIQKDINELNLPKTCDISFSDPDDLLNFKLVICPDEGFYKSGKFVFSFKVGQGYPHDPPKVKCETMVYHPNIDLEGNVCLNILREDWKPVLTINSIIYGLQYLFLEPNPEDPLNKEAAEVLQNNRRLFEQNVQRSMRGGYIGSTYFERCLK
Target sequence (Q13564 whole entry, looked up): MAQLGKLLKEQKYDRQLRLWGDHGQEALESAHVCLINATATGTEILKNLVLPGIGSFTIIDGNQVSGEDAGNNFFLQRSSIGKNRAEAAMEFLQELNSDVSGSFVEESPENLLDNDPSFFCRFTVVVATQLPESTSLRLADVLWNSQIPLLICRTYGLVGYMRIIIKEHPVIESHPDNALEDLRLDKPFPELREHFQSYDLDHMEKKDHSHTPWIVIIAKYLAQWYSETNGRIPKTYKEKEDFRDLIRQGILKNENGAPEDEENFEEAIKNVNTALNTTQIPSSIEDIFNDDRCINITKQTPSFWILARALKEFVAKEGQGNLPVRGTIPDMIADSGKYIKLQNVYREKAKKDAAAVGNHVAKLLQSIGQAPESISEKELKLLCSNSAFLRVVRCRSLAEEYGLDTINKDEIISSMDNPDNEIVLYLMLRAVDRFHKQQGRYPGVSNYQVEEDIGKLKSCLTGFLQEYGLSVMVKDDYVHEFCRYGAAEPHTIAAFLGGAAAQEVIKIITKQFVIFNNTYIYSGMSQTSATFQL
Numbers without * were called inactive; i = inactive; · = no result shown; + = active, no number; ! = repeats disagree.

SMILES	Apaf1 inhib	RAD54 branch	UBC13 polyUb	RAD52 anneal inh	DNA FID counter	Neddylation inh
CC(C)NC(=O)N(C)C[C@@H]1OCCCC[C@@H](C)Oc2ccc(NS(=O)(=O)c3ccccc3)cc2C(=O)N([C@H](C)CO)C[C@H]1C	·	-1	·	14	·	·
CC1CCCC(NCC(O)COC(c2ccc(F)cc2)c2ccc(F)cc2)C1C (stereo not given)	11	11	15	44	46*	i
CNC[C@@H]1OCCCC[C@H](C)Oc2ccc(NC(=O)CCC(F)(F)F)cc2C(=O)N([C@@H](C)CO)C[C@H]1C	·	-10	·	-212	·	·
O=C(CN1C(=O)/C(=C\c2cccc(Cl)c2)Sc2ccccc21)NCCCN1CCOCC1	17	11	24	-8	43*	i
CNC1=C(N(C(C)=O)c2ccc(Br)cc2)C(=O)c2ccccc2C1=O	·	·	·	·	4	i
COc1cccc(NC(=O)c2ccccc2NS(C)(=O)=O)c1	1	-5	14	-6	94*	i
COc1ccc(OCC(=O)Nc2c(C(=O)N(CCN(C)C)Cc3ccco3)oc3ccccc23)cc1	20	12	9	23	41*	i
Cc1ccc(-c2noc(CCC(=O)N3CCN(c4cccc(C(F)(F)F)c4)CC3)n2)cc1	42*	4	-8	·	-5	i
Fc1ccc(-c2ccc(C3[C@@H]4CN(Cc5ccccc5)C[C@H]3N4)cc2)cc1 (stereo not given in full)	·	·	·	78*!	·	·
C[C@@H]1CCCCO[C@@H](CN(C)S(=O)(=O)c2ccc(Cl)cc2)[C@H](C)CN([C@H](C)CO)C(=O)c2cc(NC(=O)Nc3ccccc3)ccc2O1	·	19	·	-8	·	·
C[C@H]1CN([C@@H](C)CO)S(=O)(=O)c2ccc(C#Cc3ccc(F)cc3)cc2O[C@H]1CN(C)C(=O)CN(C)C	·	4	·	71*	·	·
COc1ccc(/C=N/NC(=O)c2[nH]c3ccc(Cl)cc3c2-c2ccccc2)c(C(=O)O)c1OC	10	-18	9	5	-13	+
CC(C)NC(=O)N1CC(=O)N2[C@H](CO)[C@@H](c3ccc(C#CCN(C)C)cc3)[C@@H]2C1	·	·	·	-9	·	·
C[C@@H]1CN([C@@H](C)CO)C(=O)Cc2cc(NC(=O)CCCN(C)C)ccc2O[C@H]1CN(C)Cc1ccc(Oc2ccccc2)cc1	·	29	·	91*	·	·
O=C(NCc1ccccc1)C1(CC2CC(c3ccccc3)=NO2)CCNCC1 (stereo not given)	47*	-6	40	-11	·	i
C#CCOCCOCCOCCNc1nc(N2CCN(C(=O)[C@H](CCCCN)n3cc(C(N)CO)nn3)CC2)nc(N2CCN(C(=O)[C@H](CCCCN)n3cc(C(N)COC(=O)C(F)(F)F)nn3)CC2)n1 (stereo not given in full)	10	·	76*	·	·	·
COc1cccc(N2CCN(c3ncnc4c3[nH]c3ccc(F)cc34)CC2C)c1 (stereo not given)	12	0	8	·	-8	+
CN(C)CC#Cc1ccc([C@H]2[C@H](CO)N3CCCCN(CC4CCOCC4)C[C@@H]23)cc1	·	-24	·	54*	·	·
Cc1ccc(S(=O)(=O)N2C[C@@H]3N[C@H](C2)C3c2ccc(-c3cccc(C#N)c3)cc2)cc1 (stereo not given in full)	·	·	·	82*!	·	·
C#CCOCCOCCOCCNc1nc(N2CCN(C(=O)[C@H]([C@@H](C)CC)n3cc(CCCCN)nn3)CC2)nc(N2CCN(C(=O)[C@H](C)n3cc(CCCN=C(N)N)nn3)CC2)n1	14	-27	30	40	·	i
COc1cc(/C=C/C(=O)OCC(=O)Nc2ccc(C)c(S(=O)(=O)N3CCCCC3)c2)ccc1O	12	3	-6	-16	-15	i
O=C(Nc1ccccc1)N1C[C@@H]2N[C@H](C1)[C@@H]2c1ccc(/C=C/c2ccccc2)cc1	·	·	·	72*	·	·
Cc1cc(N2CCOCC2)nc2ccc(NC(=S)NCCN(C)C)cc12	12	30	-2	43	52*	i
Cc1ccc2ncccc2c1	9	-4	-8	-4	·	i
COc1ccc2c3c([nH]c2c1)[C@H](CO)N(S(C)(=O)=O)CC31CN(CC2CC2)C1	·	·	·	-2	·	·
SMILES	Apaf1 inhib	RAD54 branch	UBC13 polyUb	RAD52 anneal inh	DNA FID counter	Neddylation inh
CN1CCN(c2nc(-c3ccc(Cl)cc3)nc3ccccc23)CC1	13	34	10	5	39*	i
Cc1ccccc1-c1ccc([C@H]2[C@H](CO)N3CCCCN(S(=O)(=O)Cc4ccccc4)C[C@@H]23)cc1	·	14	·	55*	·	·
COc1cccc(N2CCN(c3ncnc4c3[nH]c3ccccc34)CC2C)c1 (stereo not given)	13	·	14	·	-10	·
C[C@@H]1CN([C@@H](C)CO)C(=O)c2cccc(NC(=O)c3ccc(-c4nccs4)cc3)c2O[C@@H]1CN(C)S(=O)(=O)c1ccc(F)cc1	·	11	·	7	·	·
COc1ccc(Cn2c(O)c(/C=N/NC(=O)c3cccnc3)c3ccccc3c2=O)cc1	·	·	·	-3	-26	+
C[C@H]1CN([C@@H](C)CO)C(=O)Cc2cc(NC(=O)Nc3ccc(F)cc3)ccc2O[C@@H]1CN(C)CC1CCCCC1	·	6	·	10	·	·
CO[C@H]1CN(C)C(=O)c2cc(NC(=O)C3CCC3)ccc2OC[C@@H](C)N(Cc2ccncc2)C[C@H]1C	·	6	·	12	·	·
C[C@@H]1CN([C@H](C)CO)C(=O)c2cc(NC(=O)C3CCCCC3)ccc2O[C@@H](C)CCCCO[C@@H]1CN(C)C(=O)Cc1ccccc1	·	-3	·	·	·	·
O=C(c1cccnc1)N1C[C@@H]2[C@H](c3ccccc31)[C@H](CO)N2C(=O)CN1CCOCC1	·	-4	·	-7	·	·
CCOC(=O)N1CCC(NC(=O)c2cc3cc4cc(OC)ccc4nc3o2)CC1	-3	-4	26	·	-18	·
COc1ccc2c3c(n(C)c2c1)[C@H](CO)NCC31CN(Cc2cc(-c3ccccc3)on2)C1	·	·	·	80*	·	·
c1ccc([C@H]2CNCCN2CCc2cccc3ccccc23)cc1	55*	2	44	-59	·	i
C/C=C/c1ccccc1[C@H]1[C@@H](C#N)N(c2ncc(CC)s2)[C@@H]1CO	·	·	·	65*	·	·
O=S(=O)(c1ccccc1)N1C[C@@H]2N[C@H](C1)C2c1ccc(-c2ccccc2)cc1 (stereo not given in full)	·	·	·	73*!	·	·
O=C(c1ccc(F)cc1)N1CC(=O)N2[C@@H](CO)[C@H](c3ccc(C#CC4CCCCC4)cc3)[C@@H]2C1	·	·	·	-11	·	·
CCN(CC)CCCOC(=O)c1ccc(OC)cc1O	6	·	-6	-5	1	i
OC[C@@H]1CN(CCN2CCOCC2)C[C@H](n2cnc3c(NCc4ccc(F)cc4)ncnc32)O1	·	0	·	-5	·	i
CC(=O)N1[C@H](CO)[C@H](c2ccc(C3=CCCC3)cc2)C12CN(C(=O)C1CC1)C2	·	·	·	-9	·	·
COc1ccc(CN(C)C[C@@H]2OCCCC[C@@H](C)Oc3ccc(NC(=O)Nc4ccc5c(c4)OCO5)cc3C(=O)N([C@H](C)CO)C[C@H]2C)cc1	·	-4	·	55*	·	·
